Experimental data taken from ChEMBL document CHEMBL1125434, “Preparation and in vitro and in vivo evaluation of quinolones with selective activity against gram-positive organisms” (1992).
Values after ≈ are worked out from the molar mass of the structure shown.

Tests used:
Type in all cases: functional
Klebsiella aerogenes = assay: In vitro minimum inhibitory concentration against Enterobacter aerogenes ATCC 13048 using brain-heart infusion agar
Outline: (§1)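 Overnight cultures were grown in BHI broth at 36 °C. Twofold dilutions of a 2000 µg/mL stock were made in BHI agar, giving 200–0.005 µg/mL. Plates received about 10^4 organisms and were incubated for 18 h at 36 °C. MIC was the lowest concentration with no visible growth on the plate.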

Staphylococcus aureus [1] = assay: In vitro minimum inhibitory concentration against Staphylococcus aureus A 5177 using brain-heart infusion agar; outline: as §1
Pseudomonas aeruginosa [2] = assay: In vitro minimum inhibitory concentration against Pseudomonas aeruginosa K799 / WT using brain-heart infusion agar; outline: as §1
Enterococcus faecium = assay: In vitro minimum inhibitory concentration against Enterococcus faecium ATCC 8043 using brain-heart infusion agar; outline: as §1
Streptococcus agalactiae = assay: In vitro minimum inhibitory concentration against Streptococcus agalactiae CMX 508 using brain-heart infusion agar; outline: as §1
Streptococcus equinus = assay: In vitro minimum inhibitory concentration against Streptococcus bovis A5169 using brain-heart infusion agar; outline: as §1
Acinetobacter = assay: In vitro minimum inhibitory concentration against Acinetobacter CMX 669 using brain-heart infusion agar; outline: as §1
Staphylococcus aureus [3] = assay: In vitro minimum inhibitory concentrationp against Staphylococcus aureus ATCC 6538P using brain-heart infusion agar; outline: as §1
Streptococcus pyogenes = assay: In vitro minimum inhibitory concentration against Streptococcus pyogenes 930 using brain-heart infusion agar; outline: as §1
Escherichia coli = assay: In vitro minimum inhibitory concentration against Escherichia coli Juhl using brain-heart infusion agar; outline: as §1
Staphylococcus aureus [4] = assay: In vitro minimum inhibitory concentration against Staphylococcus aureus CMX 553 using brain-heart infusion agar; outline: as §1
Klebsiella pneumoniae = assay: In vitro minimum inhibitory concentration against Klebsiella pneumoniae 8045 using brain-heart infusion agar; outline: as §1
[5] = tested on: Staphylococcus epidermidis; assay: In vitro minimum inhibitory concentration against Staphylococcus epidermidis 3159 using brain-heart infusion agar; outline: as §1
Pseudomonas aeruginosa [6] = assay: In vitro minimum inhibitory concentration against Pseudomonas aeruginosa A5007 using brain-heart infusion agar; outline: as §1

NC1CCN(c2cc3c(cc2F)c(=O)c(C(=O)O)cn3-c2ccc(F)cc2F)CC1
MIC (Klebsiella aerogenes): 0.39 µg/mL (≈ 0.934 µM)
MIC (Staphylococcus aureus [1]): 0.39 µg/mL (≈ 0.934 µM)
MIC (Pseudomonas aeruginosa [2]): 0.78 µg/mL (≈ 1.87 µM)
MIC (Enterococcus faecium): 0.78 µg/mL (≈ 1.87 µM)
MIC (Streptococcus agalactiae): 0.78 µg/mL (≈ 1.87 µM)
MIC (Streptococcus equinus): 1.56 µg/mL (≈ 3.74 µM)
MIC (Acinetobacter): 0.78 µg/mL (≈ 1.87 µM)
MIC (Staphylococcus aureus [3]): 0.1 µg/mL (≈ 0.24 µM)
MIC (Streptococcus pyogenes): 0.39 µg/mL (≈ 0.934 µM)
MIC (Escherichia coli): 0.1 µg/mL (≈ 0.24 µM)
MIC (Staphylococcus aureus [4]): 0.39 µg/mL (≈ 0.934 µM)
MIC (Klebsiella pneumoniae): 0.1 µg/mL (≈ 0.24 µM)
MIC [5]: 0.39 µg/mL (≈ 0.934 µM)
MIC (Pseudomonas aeruginosa [6]): 0.78 µg/mL (≈ 1.87 µM)
